Laboratory results taken from ChEMBL document CHEMBL4261600 (Eur J Med Chem, 2018).

Columns and labels:
[1] = Tmax in mouse at 10 mg/kg, po by LC-MS/MS analysis; type: ADME, organism-based; conditions: in vivo
[2] = AUC (0 to infinity) in Sprague-Dawley rat at 3 mg/kg, iv by LC-MS/MS analysis; type: ADME, organism-based; set-up: dose 3 mg/kg, time infinity, route intravenous; conditions: in vivo
Method in brief: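 Non-compartmental PK. Male SD rats 190-210 g, mice and beagle dogs acclimatized one week, fasted 12 h with water, split into iv and po groups (mice 48, rats 6, dogs 6). iv 3/3/2 mg/kg (mice/rats/dogs); po 10/20/10 mg/kg; vehicle DMSO in 5% glucose water. Blood at 2 or 5 to 720 min; plasma protein-precipitated with methanol, caffeine internal standard, LC-MS/MS.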

[3] = tested on: Tyrosine-protein kinase ABL1 (Homo sapiens), P00519 [F317I]; assay: Binding affinity to human non-phosphorylated ABL1 F317I mutant (S229 to K512 residues) expressed in mammalian expression system assessed as remaining unbound target protein level at 1000 nM by Kinomescan method relative to control
Method in brief: (§1)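 KINOMEscan competition-binding profiling across the panel of 468 kinases and mutants, with inhibitor tested at 1 μM. Binding is expressed as percent of control, with DMSO as the reference control.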

[4] = target: Activin receptor type-1-like (Homo sapiens) (UniProt P37023); assay: Binding affinity to wild-type human ACVRL1 (L164 to Q503 residues) expressed in bacterial expression system assessed as remaining unbound target protein level at 1000 nM by Kinomescan method relative to control
Method in brief: (§2)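 Single-point competition binding screen across a panel of 468 kinases and mutants, with the inhibitor at 1 μM. Binding is read out as percent of a DMSO control, and targets below 1 percent control were classed as strong binders.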

[5] = target: Atypical kinase COQ8A, mitochondrial (Homo sapiens) (UniProt Q8NI60); assay: Binding affinity to wild-type human […] length ADCK3 (M280 to Q647 residues) expressed in bacterial expression system assessed as remaining unbound target protein level at 1000 nM by Kinomescan method relative to control; method in brief: as §2
Atypical kinase COQ8A, mitochondrial (Homo sapiens), sequence (Q8NI60 163-647 limits assumed): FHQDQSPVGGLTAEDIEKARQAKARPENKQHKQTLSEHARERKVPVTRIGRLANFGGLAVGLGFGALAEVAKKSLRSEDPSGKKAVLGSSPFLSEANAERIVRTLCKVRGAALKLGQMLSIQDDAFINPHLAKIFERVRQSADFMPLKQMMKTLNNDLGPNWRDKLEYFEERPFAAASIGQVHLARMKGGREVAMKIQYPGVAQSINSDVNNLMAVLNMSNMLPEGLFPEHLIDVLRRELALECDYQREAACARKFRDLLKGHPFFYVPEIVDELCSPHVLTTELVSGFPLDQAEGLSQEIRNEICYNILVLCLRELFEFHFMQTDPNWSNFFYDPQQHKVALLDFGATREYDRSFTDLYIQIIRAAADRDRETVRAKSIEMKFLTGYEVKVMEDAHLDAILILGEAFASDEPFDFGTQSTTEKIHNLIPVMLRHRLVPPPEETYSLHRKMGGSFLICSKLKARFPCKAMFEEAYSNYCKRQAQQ

[6] = target: 5'-AMP-activated protein kinase catalytic subunit alpha-2 (Homo sapiens) (UniProt P54646); assay: Binding affinity to wild-type human partial length AMPK alpha2 (M1 to E306 residues) expressed in bacterial expression system assessed as remaining unbound target protein level at 1000 nM by Kinomescan method relative to control
5'-AMP-activated protein kinase catalytic subunit alpha-2 (Homo sapiens), sequence (P54646 whole entry, looked up, the tested form may be a part): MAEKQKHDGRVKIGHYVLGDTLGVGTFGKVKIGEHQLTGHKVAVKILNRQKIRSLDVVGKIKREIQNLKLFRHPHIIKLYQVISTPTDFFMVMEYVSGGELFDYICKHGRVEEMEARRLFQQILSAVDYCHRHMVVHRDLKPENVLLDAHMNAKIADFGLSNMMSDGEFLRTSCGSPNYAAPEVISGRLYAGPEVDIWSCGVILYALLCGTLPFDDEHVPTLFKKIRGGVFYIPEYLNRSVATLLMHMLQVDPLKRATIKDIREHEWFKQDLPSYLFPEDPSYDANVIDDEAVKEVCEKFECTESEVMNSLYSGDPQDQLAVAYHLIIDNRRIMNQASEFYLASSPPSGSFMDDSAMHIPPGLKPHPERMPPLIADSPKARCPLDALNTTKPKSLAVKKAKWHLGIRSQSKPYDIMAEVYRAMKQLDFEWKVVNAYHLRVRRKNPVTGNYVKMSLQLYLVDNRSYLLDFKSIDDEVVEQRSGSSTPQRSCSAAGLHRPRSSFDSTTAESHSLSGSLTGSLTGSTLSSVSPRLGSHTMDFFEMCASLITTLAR
Method in brief: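 Profiled in a KINOMEscan binding panel with the inhibitor at a single concentration of 1 μM. Binding to each kinase was read out as percent of control, relative to a DMSO control. Strong binders were defined as those with a percent control value below 1.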

[7] = target: Dual specificity protein kinase CLK2 (Homo sapiens) (UniProt P49760); assay: Binding affinity to wild-type human partial length CLK2 (D144 to R498 residues) expressed in bacterial expression system assessed as remaining unbound target protein level at 1000 nM by Kinomescan method relative to control
Dual specificity protein kinase CLK2 (Homo sapiens), sequence (P49760 whole entry, looked up, the tested form may be a part): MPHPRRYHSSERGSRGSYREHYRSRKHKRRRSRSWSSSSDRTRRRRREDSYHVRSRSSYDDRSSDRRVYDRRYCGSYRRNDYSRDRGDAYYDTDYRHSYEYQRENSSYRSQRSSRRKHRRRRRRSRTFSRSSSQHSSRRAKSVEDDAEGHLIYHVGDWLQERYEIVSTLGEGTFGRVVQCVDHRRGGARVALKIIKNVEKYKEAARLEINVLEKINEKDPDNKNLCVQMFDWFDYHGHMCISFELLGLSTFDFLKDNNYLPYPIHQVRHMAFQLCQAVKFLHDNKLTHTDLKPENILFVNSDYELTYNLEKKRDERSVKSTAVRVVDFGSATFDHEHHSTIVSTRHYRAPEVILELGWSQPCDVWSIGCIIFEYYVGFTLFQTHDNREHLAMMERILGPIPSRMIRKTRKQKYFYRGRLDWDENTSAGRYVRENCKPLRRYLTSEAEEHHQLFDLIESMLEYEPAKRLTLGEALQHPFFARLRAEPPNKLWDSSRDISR
Method in brief: (§3)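 KINOMEscan competition binding profile across a panel of 468 kinases and mutants, with the inhibitor tested at a single concentration of 1 μM. Binding is reported as percent of control, meaning signal relative to a DMSO control.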

[8] = target: Epidermal growth factor receptor (Homo sapiens) (UniProt P00533); assay: Binding affinity to wild-type human partial length EGFR (R669 to V1011 residues) expressed in bacterial expression system assessed as remaining unbound target protein level at 1000 nM by Kinomescan method relative to control
Epidermal growth factor receptor (Homo sapiens), sequence (P00533 whole entry, the tested form may be a part): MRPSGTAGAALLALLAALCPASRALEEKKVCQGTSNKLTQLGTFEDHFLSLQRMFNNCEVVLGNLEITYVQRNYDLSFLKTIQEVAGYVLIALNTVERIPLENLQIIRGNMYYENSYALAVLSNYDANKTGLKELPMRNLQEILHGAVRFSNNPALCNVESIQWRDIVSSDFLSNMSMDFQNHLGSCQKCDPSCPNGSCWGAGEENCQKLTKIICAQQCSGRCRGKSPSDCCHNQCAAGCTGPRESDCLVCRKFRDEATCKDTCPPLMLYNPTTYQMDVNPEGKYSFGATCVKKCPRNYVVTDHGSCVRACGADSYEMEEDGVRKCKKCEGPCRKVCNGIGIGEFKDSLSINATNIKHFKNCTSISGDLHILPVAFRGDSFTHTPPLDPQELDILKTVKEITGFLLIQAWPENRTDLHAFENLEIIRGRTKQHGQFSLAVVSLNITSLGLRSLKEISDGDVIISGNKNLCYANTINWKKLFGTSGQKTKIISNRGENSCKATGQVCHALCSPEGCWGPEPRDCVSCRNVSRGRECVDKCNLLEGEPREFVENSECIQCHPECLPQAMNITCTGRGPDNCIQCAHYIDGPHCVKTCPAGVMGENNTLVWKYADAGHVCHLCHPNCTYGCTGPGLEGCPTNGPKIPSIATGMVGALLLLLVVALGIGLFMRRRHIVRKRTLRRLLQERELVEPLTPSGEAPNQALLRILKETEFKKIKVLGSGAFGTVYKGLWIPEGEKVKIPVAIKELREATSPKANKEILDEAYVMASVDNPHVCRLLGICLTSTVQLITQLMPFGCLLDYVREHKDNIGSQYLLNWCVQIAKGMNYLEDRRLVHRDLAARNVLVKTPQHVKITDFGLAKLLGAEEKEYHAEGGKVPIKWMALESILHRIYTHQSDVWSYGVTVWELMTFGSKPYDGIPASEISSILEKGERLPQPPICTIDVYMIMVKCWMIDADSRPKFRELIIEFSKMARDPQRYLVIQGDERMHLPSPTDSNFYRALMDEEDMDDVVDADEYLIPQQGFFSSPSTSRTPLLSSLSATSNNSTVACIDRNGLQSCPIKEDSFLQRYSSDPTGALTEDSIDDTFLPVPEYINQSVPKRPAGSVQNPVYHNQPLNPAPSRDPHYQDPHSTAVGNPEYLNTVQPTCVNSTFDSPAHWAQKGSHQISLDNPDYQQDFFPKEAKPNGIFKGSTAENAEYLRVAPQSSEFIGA

[9] = target: Ephrin type-A receptor 2 (Homo sapiens) (UniProt P29317); assay: Binding affinity to wild-type human partial length EPHA2 (T593 to V891 residues) expressed in bacterial expression system assessed as remaining unbound target protein level at 1000 nM by Kinomescan method relative to control
Ephrin type-A receptor 2 (Homo sapiens), sequence (P29317 whole entry, the tested form may be a part): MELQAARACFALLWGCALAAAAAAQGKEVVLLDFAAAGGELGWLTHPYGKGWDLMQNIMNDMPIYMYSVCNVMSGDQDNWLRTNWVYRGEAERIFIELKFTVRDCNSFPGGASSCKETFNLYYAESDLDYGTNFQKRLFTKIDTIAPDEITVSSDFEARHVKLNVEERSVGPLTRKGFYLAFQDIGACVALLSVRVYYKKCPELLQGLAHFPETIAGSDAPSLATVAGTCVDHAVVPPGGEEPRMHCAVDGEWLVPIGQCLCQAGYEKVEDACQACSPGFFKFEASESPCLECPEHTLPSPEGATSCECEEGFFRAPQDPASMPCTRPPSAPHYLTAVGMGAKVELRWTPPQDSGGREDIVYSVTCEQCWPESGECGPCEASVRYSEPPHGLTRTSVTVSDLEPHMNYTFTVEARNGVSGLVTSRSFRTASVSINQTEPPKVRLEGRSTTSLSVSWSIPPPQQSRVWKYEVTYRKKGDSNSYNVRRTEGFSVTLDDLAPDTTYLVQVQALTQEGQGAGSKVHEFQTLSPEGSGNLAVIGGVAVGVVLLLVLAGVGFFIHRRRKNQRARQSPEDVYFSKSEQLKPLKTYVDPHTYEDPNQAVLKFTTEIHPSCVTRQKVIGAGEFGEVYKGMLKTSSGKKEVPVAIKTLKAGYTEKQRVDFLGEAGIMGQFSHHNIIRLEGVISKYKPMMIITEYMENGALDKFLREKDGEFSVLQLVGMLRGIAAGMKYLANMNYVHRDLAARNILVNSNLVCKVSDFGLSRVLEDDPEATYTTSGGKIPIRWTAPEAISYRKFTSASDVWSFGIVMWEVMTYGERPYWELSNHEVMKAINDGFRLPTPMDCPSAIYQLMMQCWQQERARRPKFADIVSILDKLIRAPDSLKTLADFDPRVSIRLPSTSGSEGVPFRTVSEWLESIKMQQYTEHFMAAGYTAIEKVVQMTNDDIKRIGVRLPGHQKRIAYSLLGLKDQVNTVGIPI

[10] = target: Ephrin type-A receptor 4 (Homo sapiens) (UniProt P54764); assay: Binding affinity to wild-type human partial length EPHA4 (T601 to R897 residues) expressed in bacterial expression system assessed as remaining unbound target protein level at 1000 nM by Kinomescan method relative to control
[11] = target: Ephrin type-B receptor 2 (Homo sapiens) (UniProt P29323); assay: Binding affinity to wild-type human partial length EPHB2 (I597 to L902 residues) expressed in bacterial expression system assessed as remaining unbound target protein level at 1000 nM by Kinomescan method relative to control
[12] = target: Mitogen-activated protein kinase kinase kinase 4 (Homo sapiens) (UniProt Q9Y6R4); assay: Binding affinity to wild-type human partial length MAP3K4 (G1319 to E1608 residues) expressed in bacterial expression system assessed as remaining unbound target protein level at 1000 nM by Kinomescan method relative to control
[13] = target: Microtubule-associated serine/threonine-protein kinase 1 (Homo sapiens) (UniProt Q9Y2H9); assay: Binding affinity to wild-type human partial length MAST1 (S346 to V730 residues) expressed in mammalian expression system assessed as remaining unbound target protein level at 1000 nM by Kinomescan method relative to control
[14] = target: Serine/threonine-protein kinase 24 (Homo sapiens) (UniProt Q9Y6E0); assay: Binding affinity to wild-type human partial length MST3 (A30 to S311 residues) expressed in bacterial expression system assessed as remaining unbound target protein level at 1000 nM by Kinomescan method relative to control
[15] = target: Myosin light chain kinase 2, skeletal/cardiac muscle (Homo sapiens) (UniProt Q9H1R3); assay: Binding affinity to wild-type human partial length MYLK2 (D258 to K570 residues) expressed in bacterial expression system assessed as remaining unbound target protein level at 1000 nM by Kinomescan method relative to control
Method in brief: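 KINOMEscan binding panel of 468 kinases/mutants. Inhibitor was tested at a single concentration of 1 μM. Binding is reported as percent of control, defined relative to a DMSO control.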

[16] = target: Serine/threonine-protein kinase Nek5 (Homo sapiens) (UniProt Q6P3R8); assay: Binding affinity to wild-type human partial length NEK5 (M1 to M279 residues) expressed in bacterial expression system assessed as remaining unbound target protein level at 1000 nM by Kinomescan method relative to control
[17] = tested on: Phosphatidylinositol 4,5-bisphosphate 3-kinase catalytic subunit alpha isoform (Homo sapiens), P42336 [M1043I]; assay: Binding affinity to human partial length PIK3CA M1043I mutant (R108 to N1068 residues) expressed in mammalian expression system assessed as remaining unbound target protein level at 1000 nM by Kinomescan method relative to control; method in brief: as §1
Phosphatidylinositol 4,5-bisphosphate 3-kinase catalytic subunit alpha isoform (Homo sapiens), P42336 [M1043I], sequence (P42336 whole entry M1043I, the tested form may be a part, canonical isoform): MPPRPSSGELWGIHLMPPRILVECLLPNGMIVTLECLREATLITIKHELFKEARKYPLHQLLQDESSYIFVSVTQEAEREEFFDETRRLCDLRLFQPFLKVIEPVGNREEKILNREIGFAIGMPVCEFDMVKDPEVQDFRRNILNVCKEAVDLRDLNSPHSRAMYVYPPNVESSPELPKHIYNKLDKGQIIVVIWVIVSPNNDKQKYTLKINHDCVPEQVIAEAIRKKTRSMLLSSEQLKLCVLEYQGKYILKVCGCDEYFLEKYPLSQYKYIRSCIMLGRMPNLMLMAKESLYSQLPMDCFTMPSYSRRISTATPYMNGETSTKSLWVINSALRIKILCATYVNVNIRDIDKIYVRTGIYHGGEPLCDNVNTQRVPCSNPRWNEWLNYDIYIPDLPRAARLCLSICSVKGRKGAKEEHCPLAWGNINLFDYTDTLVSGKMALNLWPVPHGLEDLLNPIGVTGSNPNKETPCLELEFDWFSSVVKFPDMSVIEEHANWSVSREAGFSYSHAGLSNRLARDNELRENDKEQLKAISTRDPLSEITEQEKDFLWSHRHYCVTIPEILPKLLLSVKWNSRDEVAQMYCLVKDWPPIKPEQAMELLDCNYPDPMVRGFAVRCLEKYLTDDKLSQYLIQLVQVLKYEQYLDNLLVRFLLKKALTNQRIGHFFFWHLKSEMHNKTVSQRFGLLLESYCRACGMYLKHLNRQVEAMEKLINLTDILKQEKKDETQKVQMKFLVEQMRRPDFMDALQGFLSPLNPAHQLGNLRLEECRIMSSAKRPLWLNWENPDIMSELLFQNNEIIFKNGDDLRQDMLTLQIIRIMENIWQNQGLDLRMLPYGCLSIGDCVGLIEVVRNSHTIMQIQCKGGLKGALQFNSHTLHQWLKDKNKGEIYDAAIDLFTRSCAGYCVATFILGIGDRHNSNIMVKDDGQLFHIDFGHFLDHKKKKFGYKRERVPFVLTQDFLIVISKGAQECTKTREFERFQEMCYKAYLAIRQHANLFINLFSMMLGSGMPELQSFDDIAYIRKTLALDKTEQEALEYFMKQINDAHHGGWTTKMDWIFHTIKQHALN

[18] = target: Ribosomal protein S6 kinase alpha-6 (Homo sapiens) (UniProt Q9UK32); assay: Binding affinity to wild-type human partial length C-terminal RSK4 kinase domain 2 (I401 to Y711 residues) expressed in bacterial expression system assessed as remaining unbound target protein level at 1000 nM by Kinomescan method relative to control; method in brief: as §3
[19] = target: Serine/threonine-protein kinase Sgk2 (Homo sapiens) (UniProt Q9HBY8); assay: Binding affinity to wild-type human partial length SGK2 (L54 to C427 residues) expressed in mammalian expression system assessed as remaining unbound target protein level at 1000 nM by Kinomescan method relative to control
[20] = target: Mitogen-activated protein kinase kinase kinase 20 (Homo sapiens) (UniProt Q9NYL2); assay: Binding affinity to wild-type human partial length ZAK (M1 to L331 residues) expressed in bacterial expression system assessed as remaining unbound target protein level at 1000 nM by Kinomescan method relative to control

Structure (SMILES): COCCN[C@H]1CC[C@H](Nc2cc(-c3csc(NCC4(C#N)CCOCC4)n3)c(Cl)cn2)CC1
- Tmax [1]: 2 h
- AUC(0-inf) [2]: 662 ng·h/mL
- Activity [3]: 90%
- Activity [4]: 100%
- Activity [5]: 88%
- Activity [6]: 100%
- Activity [7]: 38%
- Activity [8]: 94%
- Activity [9]: 84%
- Activity [10]: 96%
- Activity [11]: 82%
- Activity [12]: 89%
- Activity [13]: 88%
- Activity [14]: 90%
- Activity [15]: 93%
- Activity [16]: 90%
- Activity [17]: 95%
- Activity [18]: 99%
- Activity [19]: 89%
- Activity [20]: 96%
